Test results: ChEMBL document CHEMBL1139031, “Synthesis and insecticidal activity of fluorinated 2-(2,6-dichloro-4-trifluoromethylphenyl)-2,4,5,6-tetrahydrocyclopentapyrazoles” (Bioorg Med Chem Lett, 2006)

Experiments:
GABA receptor subunit = biological target: T1, GABA receptor subunit (Musca domestica, UniProt Q75NA5); assay: Displacement of [3H]EBOB from housefly neuronal membrane GABA receptor
T1 sequence (Q75NA5 whole entry): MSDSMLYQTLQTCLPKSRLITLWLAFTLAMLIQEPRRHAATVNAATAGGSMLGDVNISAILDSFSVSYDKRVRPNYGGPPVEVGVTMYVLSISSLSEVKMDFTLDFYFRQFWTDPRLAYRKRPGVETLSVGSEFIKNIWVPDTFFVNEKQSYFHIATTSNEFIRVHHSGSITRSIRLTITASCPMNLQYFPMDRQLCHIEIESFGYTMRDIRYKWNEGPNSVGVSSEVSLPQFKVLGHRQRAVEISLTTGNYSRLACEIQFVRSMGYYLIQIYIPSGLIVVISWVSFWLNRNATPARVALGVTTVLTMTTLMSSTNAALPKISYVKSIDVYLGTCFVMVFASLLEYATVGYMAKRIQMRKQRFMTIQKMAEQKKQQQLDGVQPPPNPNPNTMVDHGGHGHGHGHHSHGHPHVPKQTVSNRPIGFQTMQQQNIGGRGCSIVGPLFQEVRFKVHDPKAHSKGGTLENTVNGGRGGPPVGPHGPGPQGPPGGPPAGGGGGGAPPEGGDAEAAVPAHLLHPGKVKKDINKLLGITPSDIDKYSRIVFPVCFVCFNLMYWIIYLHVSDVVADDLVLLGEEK
Summary of the method: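 Housefly neuronal membranes (0.5–1.0 mg/mL in added buffer) with 5.2 nM [3H]EBOB in ice-cold 10 mM phosphate, 300 mM NaCl, pH 7.5; DMSO compound solutions. Incubated 45 min at 24 °C, then filtered on polyethylenimine-soaked glass fiber; bound radioactivity counted. Membrane-free wells served as controls. Actives were retested at 24–48 final concentrations, and IC50 was taken at 50% of maximal inhibition.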

[1] = Selectivity for housefly GABA receptor over mouse GABA receptor
Musca domestica [2] = assay: Insecticidal activity against housefly by contact assay; assay type: functional; set-up: concentration or dose not given beside the values
Summary of the method: (§1)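 Newly emerged houseflies were CO2-sedated and fed 10% sucrose for 2–4 h. Compound in DMSO with isopropanol was rolled to coat glass tubes and air-dried for 24–48 h, with a DMSO-only control. Twenty flies, sedated by refrigeration at 0–4 °C, were placed in each tube. Healthy, moribund and dead flies were counted after 24 h.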

Ctenocephalides felis [3] = assay: Insecticidal activity against cyclodiene resistant allele-homozygous serine S/S flea by contact assay; assay type: functional
Summary of the method: (§2)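 Contact vial assay with cat fleas of the cyclodiene-resistant homozygous serine (CO) or sensitive homozygous alanine (ARC) strain. Compound in DMSO was dried onto a glass-fiber disk for 24–48 h, and a DMSO-only disk was the control. Twenty newly emerged fleas, sedated at 0–4 °C, were sealed in each vial and held in the dark. Dead fleas were counted after 24 h, and percentage mortality was calculated.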

Ctenocephalides felis [4] = assay: Insecticidal activity against ARC sensitive homozygous alanine A/A flea at 100 mM by contact assay; assay type: functional; summary of the method: as §2
[5] = (§3) Half life in mouse liver microsome; assay type: ADME; details: liver microsomes
Canis familiaris [6] = species: Canis familiaris; assay: (§4) Half life in dog liver microsome; assay type: ADME, Canis lupus familiaris; details: microsomes
Mus musculus [7] = species: Mus musculus; assay: Clearance in mouse; assay type: ADME, organism-based; details: in vitro
Canis familiaris [8] = species: Canis familiaris; assay: Clearance in dog; assay type: ADME, organism-based, Canis lupus familiaris; details: in vitro
[9] = biological target: GABA-A receptor; anion channel; assay: Binding affinity to mouse brain GABA receptor
Summary of the method: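 Displacement of [3H]EBOB (5.2 nM, 38 Ci/mmol) from neuronal membranes (0.5–1.0 mg/mL), housefly or mouse brain, in ice-cold 10 mM phosphate, 300 mM NaCl, pH 7.5. Compound added from DMSO. Membrane-free wells served as controls. Incubated 45 min at 24 °C, then filtered on polyethylenimine-soaked glass fiber and bound radioactivity counted. IC50 (50% of maximal inhibition) taken from 24–48 concentrations.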

Ctenocephalides felis [10] = assay: Insecticidal activity against cyclodiene resistant allele-homozygous serine S/S flea at 100 mM by contact assay; assay type: functional; summary of the method: as §2
Musca domestica [11] = assay: Insecticidal activity against housefly at 100 mM by contact assay; assay type: functional; details: for LC50: Musca domestica, read-out: LD50 (the source's name); summary of the method: as §1
Ctenocephalides felis [12] = assay: Insecticidal activity against heterozygous S/A flea by contact assay; assay type: functional
Mus musculus [13] = species: Mus musculus; assay: as §3; assay type: ADME; details: microsomes
[14] = as §4; assay type: ADME, Canis lupus familiaris; details: liver microsomes
[15] = read-out: LD50 (the source's name)

| SMILES | IC50 (GABA receptor subunit) [µM] | selectivity ratio [1] | Activity (Musca domestica [2]) [%] | LC50 (Ctenocephalides felis [3]; [15]) [µM] | Activity (Ctenocephalides felis [4]) [%] | IC50 [9] [µM] | Activity (Ctenocephalides felis [10]) [%] | further results |
| --- | --- | --- | --- | --- | --- | --- | --- | --- |
| FC1Cc2nn(-c3c(Cl)cc(C(F)(F)F)cc3Cl)cc2C1(F)F (stereo unspecified) | < 0.1 | > 10 | 100 | 1000 | 100 | 1 |  | half-life [5]: 1.08 h; T1/2 (Canis familiaris [6]): Stable; CL (Mus musculus [7]): 109.2 pmol/min/mg; CL (Canis familiaris [8]): Stable |
| CC1(F)CC(F)(F)c2nn(-c3c(Cl)cc(C(F)(F)F)cc3Cl)cc21 (stereo unspecified) |  |  | 16.7 |  | 100 | > 10 | 3 |  |
| O=C1c2cn(-c3c(Cl)cc(C(F)(F)F)cc3Cl)nc2CC1F (stereo unspecified) | 0.32 | 10 | 57.5 |  | 95.4 | 3.2 | 10.8 |  |
| FC1CCc2cn(-c3c(Cl)cc(C(F)(F)F)cc3Cl)nc21 (stereo unspecified) | 0.29 | 10 | 85 | 11000 | 95 | 2.9 |  |  |
| FC(F)(F)c1cc(Cl)c(-n2cc3c(n2)CCC3)c(Cl)c1 |  | 19 |  |  | 100 | 1.6 |  | Activity (Musca domestica [11]): 30%; LC50 (Ctenocephalides felis [3]; read-out: LC50): 8000 µM; LC50 (Ctenocephalides felis [12]): 7000 µM |
| FC(F)(F)c1cc(Cl)c(-n2cc3c(n2)CCC3(F)F)c(Cl)c1 | > 0.1 | < 10 |  | 1000 | 100 | 1 |  | LC50 (Musca domestica [11]): 88000 µM |
| COC1(C)c2cn(-c3c(Cl)cc(C(F)(F)F)cc3Cl)nc2CC1F (stereo unspecified) | 0.1 | 120 |  | 1800 | 100 | 12 |  | half-life [5]: 2.42 h; T1/2 (Canis familiaris [6]): Stable; CL (Mus musculus [7]): 34.1 pmol/min/mg; CL (Canis familiaris [8]): Stable |
| O=C1CC(F)(F)c2nn(-c3c(Cl)cc(C(F)(F)F)cc3Cl)cc21 |  |  | 6 |  | 40 |  | 1 |  |
| O=C1CCc2nn(-c3c(Cl)cc(C(F)(F)F)cc3Cl)cc21 | 0.47 | 42 |  |  | 16.5 | 20 |  | LC50 (Musca domestica [11]): 81000 µM |
| FC1(F)Cc2cn(-c3c(Cl)cc(C(F)(F)F)cc3Cl)nc2C1 | 0.2 | 1 | 87.9 | 2000 | 100 | 0.175 |  |  |
| CC1CCc2nn(-c3c(Cl)cc(C(F)(F)F)cc3Cl)cc21 (stereo unspecified) | 0.03 | 126 |  |  | 100 | 3.8 |  | Activity (Musca domestica [11]): 10%; LC50 (Ctenocephalides felis [3]; read-out: LC50): 10000 µM; LC50 (Ctenocephalides felis [12]): 3000 µM |
| COC1CC(F)(F)c2nn(-c3c(Cl)cc(C(F)(F)F)cc3Cl)cc21 (stereo unspecified) |  |  | 22 |  | 100 | 3.7 | 3 |  |
| FC(F)(F)c1cc(Cl)c(-n2cc3c(n2)C(F)(F)CC3(F)F)c(Cl)c1 | 0.074 | 4 | 93.9 |  | 100 | 0.3 | 60.7 |  |
| FC1CCc2nn(-c3c(Cl)cc(C(F)(F)F)cc3Cl)cc21 (stereo unspecified) | 1.7 | > 5 | 7 |  |  | > 10 | 36 |  |
| CC1(O)c2cn(-c3c(Cl)cc(C(F)(F)F)cc3Cl)nc2CC1(F)F (stereo unspecified) |  | 23 | 72 | 10000 | 100 | 2.3 |  | T1/2 (Mus musculus [13]): Stable; half-life [14]: 8.45 h; CL (Mus musculus [7]): Stable; CL (Canis familiaris [8]): 296.9 pmol/min/mg |
| CC1(O)c2cn(-c3c(Cl)cc(C(F)(F)F)cc3Cl)nc2C(F)C1F (stereo unspecified) |  | > 28 | 100 | 5000 | 100 | > 10 |  |  |
| FC(F)(F)c1cc(Cl)c(-n2cc3c(n2)CC(F)(F)C3(F)F)c(Cl)c1 | < 0.1 | > 0.5 |  | < 500 | 100 | 0.05 |  |  |
| FC(F)(F)c1cc(Cl)c(-n2cc3c(n2)C(F)(F)CC3)c(Cl)c1 |  |  |  | 15000 | 100 | 2.8 |  |  |
| O=C1c2cn(-c3c(Cl)cc(C(F)(F)F)cc3Cl)nc2CC1(F)F |  |  | 6 |  | 40 |  | 1 |  |
| FC1Cc2cn(-c3c(Cl)cc(C(F)(F)F)cc3Cl)nc2C1F (stereo unspecified) | 0.2 | 5 |  |  | 100 | 1 |  | LC50 (Musca domestica [11]): 79000 µM; half-life [5]: 0.373 h; T1/2 (Canis familiaris [6]): Stable; CL (Mus musculus [7]): 255.1 pmol/min/mg; CL (Canis familiaris [8]): Stable |
| FC1c2nn(-c3c(Cl)cc(C(F)(F)F)cc3Cl)cc2C(F)(F)C1F (stereo unspecified) |  |  |  | < 500 | 100 | 0.175 |  | LC50 (Musca domestica [11]): 400 µM |
